Data: ChEMBL document CHEMBL1156831, “Discovery of matrix metalloproteases selective and activated peptide-doxorubicin prodrugs as anti-tumor agents” (Bioorg Med Chem Lett, 2010)
Values after ≈ are worked out from the molar mass of the structure shown. Numbered stars: 1 amine (or outer) side, 2 acyl side, 3 side chain; on linkers, the order of the positions; unused ones are H or OH. Square brackets hold non-standard residues; d marks the D form. Peptide text beside a SMILES is read from it. * marks the point of attachment. ξ: configuration not given here. Doxorubicin(3'-N) = COc1cccc2c1C(=O)c1c(O)c3c(c(O)c1C2=O)C[C@@](O)(C(=O)CO)C[C@@H]3O[C@H]1C[C@H](N*)[C@H](O)[C@H](C)O1; X4 = O=C(c1cc(S(=O)(=O)O)cc(S(=O)(=O)O)c1)*; X6 = CN1CCN(CCCC(N[*:1])C(=O)[*:2])CC1; hTyr = N[C@@H](CCc1ccc(O)cc1)C(=O)O; X2 = O=C(C(CCc1ccncc1)N[*:1])[*:2]; hPhe = N[C@@H](CCc1ccccc1)C(=O)O; Cit = NC(=O)NCCC[C@H](N)C(=O)O; Suc = O=C(CCC(=O)[*:2])[*:1]; X5 = O=C(CS(=O)(=O)O)*; ξP = O=C(O)C1CCCN1; Bn = c1ccc(C*)cc1

Key:
[1] = target: Neprilysin (Homo sapiens) (UniProt P08473); test: Ratio Kcat to […] for neprilysin
[2] = target: 72 kDa type IV collagenase (Homo sapiens) (UniProt P08253); test: Ratio Kcat to Ki for MMP2
[3] = target: Matrix metalloproteinase-14 (Homo sapiens) (UniProt P50281); test: Ratio Kcat to […] for MMP14
[4] = target: Matrix metalloproteinase-9 (Homo sapiens) (UniProt P14780); test: Ratio Kcat to Ki for MMP9
[5] = Compound remaining in mouse blood after 6 hrs; type: ADME, tissue-based; settings: read-out: Stability
[6] = Aqueous solubility at pH 7.4; type: physicochemical; settings: aqueous medium
Bone marrow [7] = test: Bone marrow toxicity in mouse bone marrow assessed as reticulocyte count at 4 umol/kg qd for 10 days; type: tissue-based; settings: in vivo, 240 h
Outline: (§1)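 Mice were dosed once daily for 10 days (qdx10). Marrow toxicity was read out as the reticulocyte level, expressed as a percentage, and compared with vehicle-treated mice.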

[8] = Biodistribution in tumor in mouse bearing human HT1080 relative to doxorubicin; type: ADME, organism-based, Neoplasm; settings: in vivo
Outline: (§2)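 Dox was measured in HT1080 xenograft tumor and in heart tissue 24 h after a single iv dose in mice. The tumor/heart Dox ratio was normalized to the ratio obtained with free Dox.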

Bone marrow [9] = test: Bone marrow toxicity in mouse bone marrow assessed as reticulocyte count at 14 umol/kg qd for 10 days; type: tissue-based; settings: in vivo, 240 h; outline: as §1
[10] = Ratio of drug level in tumor to heart in mouse bearing human HT1080 cells relative to doxorubicin; type: ADME; settings: ht-1080; outline: as §2
Bone marrow [11] = test: Bone marrow toxicity in mouse bone marrow assessed as reticulocyte count at 2 umol/kg qd for 10 days; type: tissue-based; settings: in vivo, 240 h; outline: as §1
Bone marrow [12] = test: Bone marrow toxicity in mouse bone marrow assessed as reticulocyte count at 6 umol/kg qd for 10 days; type: tissue-based; settings: in vivo, 240 h; outline: as §1

Neprilysin (Homo sapiens), sequence (P08473 whole entry): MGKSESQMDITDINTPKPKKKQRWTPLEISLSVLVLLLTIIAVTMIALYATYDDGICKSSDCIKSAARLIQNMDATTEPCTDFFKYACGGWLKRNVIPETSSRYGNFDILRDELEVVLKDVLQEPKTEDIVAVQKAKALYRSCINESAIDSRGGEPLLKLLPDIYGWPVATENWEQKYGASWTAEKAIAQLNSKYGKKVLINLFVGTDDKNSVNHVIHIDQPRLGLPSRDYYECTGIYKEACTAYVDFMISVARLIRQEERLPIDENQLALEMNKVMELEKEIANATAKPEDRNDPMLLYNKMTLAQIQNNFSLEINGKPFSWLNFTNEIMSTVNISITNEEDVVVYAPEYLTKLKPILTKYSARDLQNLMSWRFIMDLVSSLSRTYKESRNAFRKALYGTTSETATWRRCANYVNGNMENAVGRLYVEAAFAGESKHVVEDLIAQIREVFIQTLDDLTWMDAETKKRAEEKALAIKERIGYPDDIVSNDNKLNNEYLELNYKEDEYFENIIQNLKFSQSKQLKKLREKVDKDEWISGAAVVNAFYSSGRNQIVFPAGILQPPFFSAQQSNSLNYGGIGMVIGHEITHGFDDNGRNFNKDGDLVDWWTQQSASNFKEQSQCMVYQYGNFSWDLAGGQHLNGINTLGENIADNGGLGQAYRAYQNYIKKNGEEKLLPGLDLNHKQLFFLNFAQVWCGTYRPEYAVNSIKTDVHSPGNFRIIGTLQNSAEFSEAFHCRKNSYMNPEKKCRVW
Matrix metalloproteinase-9 (Homo sapiens), sequence (P14780 whole entry): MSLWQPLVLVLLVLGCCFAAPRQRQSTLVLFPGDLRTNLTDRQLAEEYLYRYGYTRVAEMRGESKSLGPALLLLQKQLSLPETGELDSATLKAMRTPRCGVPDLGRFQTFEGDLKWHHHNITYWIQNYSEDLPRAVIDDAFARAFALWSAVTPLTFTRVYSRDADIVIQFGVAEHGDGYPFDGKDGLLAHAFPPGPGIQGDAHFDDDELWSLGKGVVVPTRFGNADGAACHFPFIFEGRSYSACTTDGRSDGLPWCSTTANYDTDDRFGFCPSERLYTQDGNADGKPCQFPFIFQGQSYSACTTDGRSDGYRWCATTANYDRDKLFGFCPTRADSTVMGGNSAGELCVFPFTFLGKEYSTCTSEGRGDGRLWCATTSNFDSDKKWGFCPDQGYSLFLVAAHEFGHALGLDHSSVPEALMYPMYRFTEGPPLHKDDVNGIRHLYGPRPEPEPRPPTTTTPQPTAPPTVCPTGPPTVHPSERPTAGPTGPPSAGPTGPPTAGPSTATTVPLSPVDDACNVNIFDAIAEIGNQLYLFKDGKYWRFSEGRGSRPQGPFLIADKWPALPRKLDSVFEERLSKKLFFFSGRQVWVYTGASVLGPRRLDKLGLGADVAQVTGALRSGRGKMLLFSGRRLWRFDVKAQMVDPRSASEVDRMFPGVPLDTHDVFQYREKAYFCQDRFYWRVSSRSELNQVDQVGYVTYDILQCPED
72 kDa type IV collagenase (Homo sapiens), sequence (P08253 110-660 limits assumed): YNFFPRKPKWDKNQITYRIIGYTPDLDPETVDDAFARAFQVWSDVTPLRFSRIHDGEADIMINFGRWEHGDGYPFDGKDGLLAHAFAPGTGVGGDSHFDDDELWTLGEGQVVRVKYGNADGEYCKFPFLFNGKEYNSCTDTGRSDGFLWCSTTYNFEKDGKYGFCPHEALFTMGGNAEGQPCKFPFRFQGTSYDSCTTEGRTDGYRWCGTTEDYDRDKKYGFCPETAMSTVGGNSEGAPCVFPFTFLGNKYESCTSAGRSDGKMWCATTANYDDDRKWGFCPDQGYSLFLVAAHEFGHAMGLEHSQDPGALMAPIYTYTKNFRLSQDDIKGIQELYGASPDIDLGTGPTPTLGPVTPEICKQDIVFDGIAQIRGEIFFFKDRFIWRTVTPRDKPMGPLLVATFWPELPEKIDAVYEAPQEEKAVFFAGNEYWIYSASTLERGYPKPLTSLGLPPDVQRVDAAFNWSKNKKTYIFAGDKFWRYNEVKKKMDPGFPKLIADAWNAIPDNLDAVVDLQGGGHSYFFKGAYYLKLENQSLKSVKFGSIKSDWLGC

SMILES	Ratio [1]	Ratio [2]	Ratio [3]	Ratio [4]	remaining at 6 h [5] [%]	solubility [6] [µg/mL]	Drug uptake [8] [pmol/g]	Ratio [10]	Activity (Bone marrow [7]) [%]	Activity (Bone marrow [9]) [%]	Activity (Bone marrow [11]) [%]	Activity (Bone marrow [12]) [%]
COc1cccc2c1C(=O)c1c(O)c3c(c(O)c1C2=O)C[C@@](O)(C(=O)CO)C[C@@H]3O[C@H]1C[C@H](NC(=O)[C@H](CC(C)C)NC(=O)[C@H](CC(C)C)NC(=O)CNC(=O)[C@H](CC(C)C)NC(=O)[C@@H]2CCCN2C(C)=O)[C@H](O)[C@H](C)O1 (Ac-PLGLL-{Doxorubicin(3'-N)})	22	18	4	> 120	–	–	–	–	–	–	–	–
COc1cccc2c1C(=O)c1c(O)c3c(c(O)c1C2=O)C[C@@](O)(C(=O)CO)C[C@@H]3O[C@H]1C[C@H](NC(=O)[C@H](CC(C)C)NC(=O)[C@H](C)NC(=O)[C@H](Cc2ccc(O)cc2)NC(=O)[C@H](CC(C)C)NC(=O)CNC(=O)[C@H](CC(C)C)NC(=O)[C@@H]2CCCN2C(C)=O)[C@H](O)[C@H](C)O1 (Ac-PLGLYAL-{Doxorubicin(3'-N)})	> 120	> 120	> 120	> 120	–	–	–	–	–	–	–	–
COc1cccc2c1C(=O)c1c(O)c3c(c(O)c1C2=O)C[C@@](O)(C(=O)CO)C[C@@H]3O[C@H]1C[C@H](N)[C@H](O)[C@H](C)O1 [DOXORUBICIN]	–	–	–	–	–	–	1600	1	0.1	0.2	0.4	0.3
COc1cccc2c1C(=O)c1c(O)c3c(c(O)c1C2=O)C[C@@](O)(C(=O)CO)C[C@@H]3O[C@H]1C[C@H](NC(=O)[C@H](CC(C)C)NC(=O)[C@H](CC(C)C)NC(=O)CNC(=O)[C@H](CC(C)C)NC(C)=O)[C@H](O)[C@H](C)O1 (Ac-LGLL-{Doxorubicin(3'-N)})	5	< 1	< 1	< 1	–	–	–	–	–	–	–	–
COc1cccc2c1C(=O)c1c(O)c3c(c(O)c1C2=O)C[C@@](O)(C(=O)CO)C[C@@H]3O[C@H]1C[C@H](NC(=O)[C@H](CC(C)C)NC(=O)CNC(=O)[C@H](CC(C)C)NC(=O)[C@@H]2CCCN2C(C)=O)[C@H](O)[C@H](C)O1 (Ac-PLGL-{Doxorubicin(3'-N)})	–	< 1	–	< 1	–	–	–	–	–	–	–	–
COc1cccc2c1C(=O)c1c(O)c3c(c(O)c1C2=O)C[C@@](O)(C(=O)CO)C[C@@H]3O[C@H]1C[C@H](NC(=O)[C@H](CC(C)C)NC(=O)[C@H](Cc2ccc(O)cc2)NC(=O)[C@H](CC(C)C)NC(=O)CNC(=O)[C@H](CC(C)C)NC(C)=O)[C@H](O)[C@H](C)O1 (Ac-LGLYL-{Doxorubicin(3'-N)})	8	6	24	1	–	–	–	–	–	–	–	–
COc1cccc2c1C(=O)c1c(O)c3c(c(O)c1C2=O)C[C@@](O)(C(=O)CO)C[C@@H]3O[C@H]1C[C@H](NC(=O)[C@H](CC(C)C)NC(=O)[C@H](Cc2ccc(O)cc2)NC(=O)[C@@H](NC(=O)CNC(=O)[C@H](CO)NC(=O)[C@@H]2CCCN2C(=O)c2cc(S(=O)(=O)O)cc(S(=O)(=O)O)c2)[C@@H](C)OCc2ccccc2)[C@H](O)[C@H](C)O1 (X4-PSGT(Bn)YL-{Doxorubicin(3'-N)})	< 1	114	> 120	> 120	100	–	600	13	–	–	–	–

Second part, led by results:

Ratio [1]	Ratio [2]	Ratio [3]	Ratio [4]	remaining at 6 h [5] [%]	solubility [6] [µg/mL]	Drug uptake [8] [pmol/g]	Ratio [10]	SMILES	Activity (Bone marrow [7]) [%]	Activity (Bone marrow [9]) [%]	Activity (Bone marrow [11]) [%]	Activity (Bone marrow [12]) [%]
1	11	19	< 1	–	–	–	–	COc1cccc2c1C(=O)c1c(O)c3c(c(O)c1C2=O)C[C@@](O)(C(=O)CO)C[C@@H]3O[C@H]1C[C@H](NC(=O)[C@H](CC(C)C)NC(=O)[C@H](C)NC(=O)[C@H](CCc2ccccc2)NC(=O)CNC(=O)[C@H](CC(C)C)NC(=O)[C@@H]2CCCN2C(C)=O)[C@H](O)[C@H](C)O1 (Ac-PLG[hPhe]AL-{Doxorubicin(3'-N)})	–	–	–	–
22	88	> 120	390	–	–	–	–	COc1cccc2c1C(=O)c1c(O)c3c(c(O)c1C2=O)C[C@@](O)(C(=O)CO)C[C@@H]3O[C@H]1C[C@H](NC(=O)[C@H](CC(C)C)NC(=O)[C@H](Cc2ccc(O)cc2)NC(=O)[C@H](CC(C)C)NC(=O)CNC(=O)[C@H](CC(C)C)NC(=O)[C@@H]2CCCN2C(C)=O)[C@H](O)[C@H](C)O1 (Ac-PLGLYL-{Doxorubicin(3'-N)})	–	–	–	–
< 1	40	97	107	90	> 2200	–	–	COc1cccc2c1C(=O)c1c(O)c3c(c(O)c1C2=O)C[C@@](O)(C(=O)CO)C[C@@H]3O[C@H]1C[C@H](NC(=O)[C@H](CC(C)C)NC(=O)[C@H](Cc2ccc(O)cc2)NC(=O)[C@H](CSCc2ccccc2)NC(=O)CNC(=O)[C@H](CC(C)C)NC(=O)[C@@H]2CCCN2C(=O)[C@H](CCC(=O)O)NC(C)=O)[C@H](O)[C@H](C)O1 (Ac-EPLGC(Bn)YL-{Doxorubicin(3'-N)})	–	–	–	–
< 1	116	> 120	> 120	13	1 (≈ 0.767 µM)	–	–	COc1cccc2c1C(=O)c1c(O)c3c(c(O)c1C2=O)C[C@@](O)(C(=O)CO)C[C@@H]3O[C@H]1C[C@H](NC(=O)[C@H](CC(C)C)NC(=O)[C@H](CCc2ccc(O)cc2)NC(=O)[C@H](CCc2ccccc2)NC(=O)CNC(=O)[C@H](CC(C)C)NC(=O)[C@@H]2CCCN2C(C)=O)[C@H](O)[C@H](C)O1 (Ac-PLG[hPhe][hTyr]L-{Doxorubicin(3'-N)})	–	–	–	–
< 1	37	111	25	90	> 2400	1500	16	COc1cccc2c1C(=O)c1c(O)c3c(c(O)c1C2=O)C[C@@](O)(C(=O)CO)C[C@@H]3O[C@H]1C[C@H](NC(=O)[C@H](CC(C)C)NC(=O)[C@H](Cc2ccc(O)cc2)NC(=O)[C@H](COCc2ccccc2)NC(=O)CNC(=O)[C@H](CC(C)C)NC(=O)[C@@H]2CCCN2C(=O)CS(=O)(=O)O)[C@H](O)[C@H](C)O1 (X5-PLGS(Bn)YL-{Doxorubicin(3'-N)})	–	–	–	–
< 1	7	25	34	–	–	–	–	COc1cccc2c1C(=O)c1c(O)c3c(c(O)c1C2=O)C[C@@](O)(C(=O)CO)C[C@@H]3O[C@H]1C[C@H](NC(=O)[C@H](CC(C)C)NC(=O)[C@H](Cc2ccc(O)cc2)NC(=O)[C@H](COCc2ccccc2)NC(=O)CNC(=O)[C@H](CC(C)C)NC(=O)[C@@H]2CCCN2C(C)=O)[C@H](O)[C@H](C)O1 (Ac-PLGS(Bn)YL-{Doxorubicin(3'-N)})	–	–	–	–
< 1	20	89	52	100	1400 (≈ 1030 µM)	–	–	COc1cccc2c1C(=O)c1c(O)c3c(c(O)c1C2=O)C[C@@](O)(C(=O)CO)C[C@@H]3O[C@H]1C[C@H](NC(=O)[C@H](CC(C)C)NC(=O)[C@H](Cc2ccc(O)cc2)NC(=O)[C@H](COCc2ccccc2)NC(=O)CNC(=O)[C@H](CC(C)C)NC(=O)C2CCCN2C(=O)CCC(=O)O)[C@H](O)[C@H](C)O1 (stereo partly drawn) (Suc-[ξP]LGS(Bn)YL-{Doxorubicin(3'-N)})	–	–	–	–
< 1	55	> 120	73	100	130 (≈ 98.1 µM)	–	–	COc1cccc2c1C(=O)c1c(O)c3c(c(O)c1C2=O)C[C@@](O)(C(=O)CO)C[C@@H]3O[C@H]1C[C@H](NC(=O)[C@H](CC(C)C)NC(=O)C(CCCN2CCN(C)CC2)NC(=O)[C@H](CCc2ccccc2)NC(=O)CNC(=O)[C@H](CC(C)C)NC(=O)[C@@H]2CCCN2C(C)=O)[C@H](O)[C@H](C)O1 (stereo partly drawn) (Ac-PLG[hPhe][X6]L-{Doxorubicin(3'-N)})	–	–	–	–
< 1	25	56	38	29	> 2300	–	–	COc1cccc2c1C(=O)c1c(O)c3c(c(O)c1C2=O)C[C@@](O)(C(=O)CO)C[C@@H]3O[C@H]1C[C@H](NC(=O)[C@H](CC(C)C)NC(=O)[C@H](Cc2ccc(O)cc2)NC(=O)[C@H](COCc2ccccc2)NC(=O)CNC(=O)[C@H](CCCNC(N)=O)NC(=O)[C@@H]2CCCN2C(=O)CS(=O)(=O)O)[C@H](O)[C@H](C)O1 (X5-P[Cit]GS(Bn)YL-{Doxorubicin(3'-N)})	–	–	–	–
2.1	24	69	79	31	40 (≈ 32.5 µM)	–	–	COC[C@H](NC(=O)CNC(=O)[C@H](CC(C)C)NC(=O)[C@@H]1CCCN1C(C)=O)C(=O)N[C@@H](Cc1ccc(O)cc1)C(=O)N[C@@H](CC(C)C)C(=O)N[C@H]1C[C@H](O[C@H]2C[C@](O)(C(=O)CO)Cc3c(O)c4c(c(O)c32)C(=O)c2c(OC)cccc2C4=O)O[C@@H](C)[C@H]1O (Ac-PLGS(Me)YL-{Doxorubicin(3'-N)})	–	–	–	–
< 1	21	58	43	59	380 (≈ 294 µM)	–	–	COc1cccc2c1C(=O)c1c(O)c3c(c(O)c1C2=O)C[C@@](O)(C(=O)CO)C[C@@H]3O[C@H]1C[C@H](NC(=O)[C@H](CC(C)C)NC(=O)[C@H](Cc2ccc(O)cc2)NC(=O)C(CCc2ccncc2)NC(=O)CNC(=O)[C@H](CC(C)C)NC(=O)[C@@H]2CCCN2C(C)=O)[C@H](O)[C@H](C)O1 (stereo partly drawn) (Ac-PLG[X2]YL-{Doxorubicin(3'-N)})	–	–	–	–
